Laboratory results taken from ChEMBL document CHEMBL1649151, “Urinary bactericidal activity of Doripenem versus that of levofloxacin in patients with complicated urinary tract infections or pyelonephritis” (Antimicrob Agents Chemother, 2009).
≈ marks a conversion by molar mass, not a printed value.

Assays:
[1] = tested on: Staphylococcus haemolyticus; experiment: Antimicrobial activity against Staphylococcus haemolyticus 1949819 B-M isolated from patient with pyelonephritis assessed as >3-log reduction in urinary bacterial titer after 20 hrs; format: functional, Urine
Escherichia coli [2] = experiment: Antimicrobial activity against Escherichia coli 2062717 B-P isolated from patient with pyelonephritis assessed as >3-log reduction in urinary bacterial titer after 16 hrs; format: functional, Urine
Outline: (§1)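 Patient urine was collected on day 3 of i.v. therapy (steady state) over 4-h intervals after infusion start, stored at –80°C, and sterile filtered. It was twofold serially diluted (1:0 to 1:131,072) in the patient's own pre-dose drug-free urine, inoculated to 1.0 x 10^6–9.5 x 10^6 CFU/ml, and incubated for 18 h at 37°C. Subcultures were grown on blood agar for 24 h. The UBT is the reciprocal of the highest dilution giving >99.9% kill.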

Escherichia coli [3] = experiment: Antimicrobial activity against Escherichia coli 1780063 B-A isolated from patient with pyelonephritis assessed as >3-log reduction in urinary bacterial titer after 16 hrs; format: functional, Urine
Outline: (§2)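 Urine was collected before dosing and on day 3 of i.v. therapy (steady state), in 4-h intervals from infusion start (0–4 to 20–24 h), stored at −80°C and sterile filtered. It was serially diluted twofold (1:0 to 1:131,072) in the patient's drug-free pre-dose urine. Microdilution used an inoculum of 1.0 x 10^6–9.5 x 10^6 CFU/ml, incubated 18 h at 37°C, then subcultured 24 h on blood agar. The endpoint was >99.9% kill, reported as reciprocal titer.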

Escherichia coli [4] = experiment: Antimicrobial activity against Escherichia coli 1889645 B-I isolated from patient with pyelonephritis assessed as >3-log reduction in urinary bacterial titer after 12 hrs; format: functional, Urine
Outline: (§3)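 Urine was collected on day 3 of i.v. therapy (steady state) over 4-h intervals from infusion start (0–4 to 20–24 h), stored at –80°C and sterile filtered. It was serially diluted twofold (1:0 up to 1:131,072) in the patient's own pre-dose drug-free urine. Microdilution used a final inoculum of 1.0 x 10^6 to 9.5 x 10^6 CFU/ml, incubated 18 h at 37°C in air. 10 µl was subcultured onto 5% blood Columbia agar for 24 h at 37°C. The bactericidal endpoint was >99.9% (>3-log) kill, reported as a reciprocal titer.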

Escherichia coli [5] = experiment: Antimicrobial activity against Escherichia coli 1889645 B-I isolated from patient with pyelonephritis by Etest; format: functional
Escherichia coli [6] = experiment: Antimicrobial activity against Escherichia coli 1780063 B-A isolated from patient with pyelonephritis by Etest; format: functional
Escherichia coli [7] = experiment: Antimicrobial activity against Escherichia coli 1821385 B-C isolated from patient with pyelonephritis assessed as >3-log reduction in urinary bacterial titer after 12 hrs; format: functional, Urine; outline: as §3
Escherichia coli [8] = experiment: Antimicrobial activity against Escherichia coli 2297257 B-W isolated from patient with pyelonephritis assessed as >3-log reduction in urinary bacterial titer after 12 hrs; format: functional, Urine
Escherichia coli [9] = experiment: Antimicrobial activity against Escherichia coli 2062717 B-P isolated from patient with pyelonephritis assessed as >3-log reduction in urinary bacterial titer after 8 hrs; format: functional, Urine
Escherichia coli [10] = experiment: Antimicrobial activity against Escherichia coli 1949825 B-K isolated from patient with pyelonephritis assessed as >3-log reduction in urinary bacterial titer after 8 hrs; format: functional, Urine; outline: as §1
[11] = tested on: Staphylococcus haemolyticus; experiment: Antimicrobial activity against Staphylococcus haemolyticus 1949819 B-M isolated from patient with pyelonephritis assessed as >3-log reduction in urinary bacterial titer after 8 hrs; format: functional, Urine
Escherichia coli [12] = experiment: Antimicrobial activity against Escherichia coli 1949825 B-K isolated from patient with pyelonephritis assessed as >3-log reduction in urinary bacterial titer after 4 hrs; format: functional, Urine; outline: as §1
Escherichia coli [13] = experiment: Antimicrobial activity against Escherichia coli 1889646 B-F isolated from patient with pyelonephritis assessed as >3-log reduction in urinary bacterial titer after 24 hrs; format: functional, Urine; outline: as §3
Escherichia coli [14] = experiment: Antimicrobial activity against Escherichia coli 1821385 B-C isolated from patient with pyelonephritis assessed as >3-log reduction in urinary bacterial titer after 24 hrs; format: functional, Urine; outline: as §3
Escherichia coli [15] = experiment: Antimicrobial activity against Escherichia coli 2297257 B-W isolated from patient with pyelonephritis assessed as >3-log reduction in urinary bacterial titer after 24 hrs; format: functional, Urine
[16] = tested on: Staphylococcus haemolyticus; experiment: Antimicrobial activity against Staphylococcus haemolyticus 1949819 B-M isolated from patient with pyelonephritis assessed as >3-log reduction in urinary bacterial titer after 24 hrs; format: functional, Urine
Enterococcus faecalis [17] = experiment: Antimicrobial activity against Enterococcus faecalis 2215767-10 B-S isolated from patient with pyelonephritis assessed as >3-log reduction in urinary bacterial titer after 4 hrs; format: functional, Urine; outline: as §2
Escherichia coli [18] = experiment: Antimicrobial activity against Escherichia coli 1655646 A-Y isolated from patient with pyelonephritis assessed as >3-log reduction in urinary bacterial titer after 20 hrs; format: functional, Urine; outline: as §2
Escherichia coli [19] = experiment: Antimicrobial activity against Escherichia coli 1780064 A-X isolated from patient with pyelonephritis assessed as >3-log reduction in urinary bacterial titer after 20 hrs; format: functional, Urine; outline: as §3
[20] = tested on: Staphylococcus epidermidis; experiment: Antimicrobial activity against Staphylococcus epidermidis 1949822 B-J isolated from patient with pyelonephritis assessed as >3-log reduction in urinary bacterial titer after 16 hrs; format: functional, Urine
Pseudomonas aeruginosa [21] = experiment: Antimicrobial activity against Pseudomonas aeruginosa 1821383 B-E isolated from patient with pyelonephritis assessed as >3-log reduction in urinary bacterial titer after 16 hrs; format: functional, Urine
Escherichia coli [22] = experiment: Antimicrobial activity against Escherichia coli 2062716 B-R isolated from patient with pyelonephritis assessed as >3-log reduction in urinary bacterial titer after 16 hrs; format: functional, Urine; outline: as §1
Escherichia coli [23] = experiment: Antimicrobial activity against Escherichia coli 1889647 B-H isolated from patient with pyelonephritis assessed as >3-log reduction in urinary bacterial titer after 16 hrs; format: functional, Urine; outline: as §3
Escherichia coli [24] = experiment: Antimicrobial activity against Escherichia coli 1655646 A-Y isolated from patient with pyelonephritis assessed as >3-log reduction in urinary bacterial titer after 16 hrs; format: functional, Urine; outline: as §2
Pseudomonas aeruginosa [25] = experiment: Antimicrobial activity against Pseudomonas aeruginosa 2062713 B-Q isolated from patient with pyelonephritis assessed as >3-log reduction in urinary bacterial titer after 12 hrs; format: functional, Urine
Pseudomonas aeruginosa [26] = experiment: Antimicrobial activity against Pseudomonas aeruginosa 1821383 B-E isolated from patient with pyelonephritis by Etest; format: functional
Serratia marcescens = experiment: Antimicrobial activity against Serratia marcescens 2297260 B-U isolated from patient with pyelonephritis by Etest; format: functional
Enterococcus faecalis [27] = experiment: Antimicrobial activity against Enterococcus faecalis 2215767-10 B-S isolated from patient with pyelonephritis by Etest; format: functional
Escherichia coli [28] = experiment: Antimicrobial activity against Escherichia coli 1655646 A-Y isolated from patient with pyelonephritis assessed as >3-log reduction in urinary bacterial titer after 8 hrs; format: functional, Urine; outline: as §2
Enterococcus faecalis [29] = experiment: Antimicrobial activity against Enterococcus faecalis 2297262-10 B-V isolated from patient with pyelonephritis assessed as >3-log reduction in urinary bacterial titer after 8 hrs; format: functional, Urine; outline: as §2
Escherichia coli [30] = experiment: Antimicrobial activity against Escherichia coli 1889647 B-H isolated from patient with pyelonephritis assessed as >3-log reduction in urinary bacterial titer after 4 hrs; format: functional, Urine; outline: as §3
Escherichia coli [31] = experiment: Antimicrobial activity against Escherichia coli 1821386 B-D isolated from patient with pyelonephritis assessed as >3-log reduction in urinary bacterial titer after 4 hrs; format: functional, Urine; outline: as §3
Staphylococcus aureus = experiment: Antimicrobial activity against Staphylococcus aureus 1889640 A-Z isolated from patient with pyelonephritis assessed as >3-log reduction in urinary bacterial titer after 24 hrs; format: functional, Urine
Escherichia coli [32] = experiment: Antimicrobial activity against Escherichia coli 1780064 A-X isolated from patient with pyelonephritis assessed as >3-log reduction in urinary bacterial titer after 24 hrs; format: functional, Urine; outline: as §3

With `C[C@@H](O)[C@H]1C(=O)N2C(C(=O)O)=C(S[C@@H]3CN[C@H](CNS(N)(=O)=O)C3)[C@H](C)[C@H]12` [DORIPENEM] the urinary bactericidal titer [1] was 2048 reciprocal titer, the urinary bactericidal titer (Escherichia coli [2]) was 512 reciprocal titer and the urinary bactericidal titer (Escherichia coli [3]) was 1024 reciprocal titer. For the same compound, the urinary bactericidal titer (Escherichia coli [4]) was 131000 reciprocal titer, the MIC (Escherichia coli [5]) was 0.03 µg/mL (≈ 0.0713 µM) and the MIC (Escherichia coli [6]) was 0.03 µg/mL (≈ 0.0713 µM). It also gave a urinary bactericidal titer (Escherichia coli [7]) of 32800 reciprocal titer, a urinary bactericidal titer (Escherichia coli [8]) of 16400 reciprocal titer and a urinary bactericidal titer (Escherichia coli [9]) of 1024 reciprocal titer. It also gave a urinary bactericidal titer (Escherichia coli [10]) of 4096 reciprocal titer, a urinary bactericidal titer [11] of 128 reciprocal titer and a urinary bactericidal titer (Escherichia coli [12]) of 16400 reciprocal titer. It also gave a urinary bactericidal titer (Escherichia coli [13]) of 65500 reciprocal titer, a urinary bactericidal titer (Escherichia coli [14]) of 256 reciprocal titer and a urinary bactericidal titer (Escherichia coli [15]) of 4096 reciprocal titer. The urinary bactericidal titer [16] was 128 reciprocal titer.

Work on `C[C@H]1COc2c(N3CCN(C)CC3)c(F)cc3c(=O)c(C(=O)O)cn1c23.C[C@H]1COc2c(N3CCN(C)CC3)c(F)cc3c(=O)c(C(=O)O)cn1c23.O` [LEVOFLOXACIN] yielded a Time (Enterococcus faecalis [17]) of 0 h, a urinary bactericidal titer (Escherichia coli [18]) of 1024 reciprocal titer and a urinary bactericidal titer (Escherichia coli [19]) of 256 reciprocal titer. The urinary bactericidal titer [20] was 4 reciprocal titer, the urinary bactericidal titer (Pseudomonas aeruginosa [21]) was 128 reciprocal titer and the urinary bactericidal titer (Escherichia coli [22]) was 256 reciprocal titer. It also gave a urinary bactericidal titer (Escherichia coli [23]) of 1024 reciprocal titer, a urinary bactericidal titer (Escherichia coli [24]) of 1024 reciprocal titer and a urinary bactericidal titer (Pseudomonas aeruginosa [25]) of 4 reciprocal titer. For the same compound, the MIC (Pseudomonas aeruginosa [26]) was 0.25 µg/mL, the MIC (Serratia marcescens) was 0.19 µg/mL and the MIC (Enterococcus faecalis [27]) was > 32 µg/mL. For the same compound, the urinary bactericidal titer (Escherichia coli [28]) was 2048 reciprocal titer, the urinary bactericidal titer (Enterococcus faecalis [29]) was 0 reciprocal titer and the urinary bactericidal titer (Escherichia coli [30]) was 2048 reciprocal titer. It also gave a urinary bactericidal titer (Escherichia coli [31]) of 2048 reciprocal titer, a urinary bactericidal titer (Staphylococcus aureus) of 64 reciprocal titer and a urinary bactericidal titer (Escherichia coli [32]) of 128 reciprocal titer.
